The record followed here is ChEMBL document CHEMBL1156820, “Novel highly potent and selective sigma 1 receptor antagonists related to spipethiane” (J Med Chem, 2010).

Activity calls are given as the source filed them. A value given as a limit tells only on which side of the number the result lay.

Assay [1] is described as follows: Selectivity for human sigma1 receptor over rat sigma2 receptor. In a few lines: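 Selectivity ratio is the antilog of pKi(σ1) minus pKi(σ2). σ1 binding: Jurkat membranes with [3H](+)-pentazocine (8 nM). σ2 binding: rat cortex membranes with [3H]DTG (5 nM) plus 300 nM (+)-pentazocine. Both run 2 h at 22 °C in 5 mM Tris/HCl pH 7.4, nonspecific binding with 10 μM haloperidol.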

The nature of assay [2]: Displacement of [3H]DTG from sigma2 receptor in rat cerebral cortex cell membrane. It counts as cell membranes. In a few lines: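 Rat cerebral cortex membranes (100-200 μg protein) incubated with [3H]DTG (5 nM) and 300 nM (+)-pentazocine to mask σ1 sites, across a range of test concentrations, 2 h at 22 °C in 5 mM Tris/HCl pH 7.4. Nonspecific binding defined with 10 μM haloperidol. GF/B filtration, scintillation counting. Triplicates; Ki from two to three experiments.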

In assay [3] the target is Sigma non-opioid intracellular receptor 1 (Homo sapiens, UniProt Q99720). The experiment in a line: Displacement of [3H](+)-pentazocine from sigma1 receptor in human Jurkat cell membrane. It counts as cell membranes. In general terms: In a radioligand displacement assay an active substance lowers the binding of a labelled ligand.
Assay [4] is described as follows: Antagonist activity at sigma2 receptor in guinea pig ileum longitudinal muscle assessed as inhibition of 5-HT-induced contractions. It counts as functional, tissue-based. The note with it: Cavia porcellus. The method in brief: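 Longitudinal muscle/myenteric plexus ileum segments from male guinea pigs (300-400 g), 1 g tension, Tyrode's at 37 °C gassed with 95% O2/5% CO2, 1 μM ketanserin present throughout. After 90 min equilibration, three noncumulative 5-HT concentration-response curves; the second is run with test compound. 5-HT contact 1 min, 20 min washes between doses; peak isotonic contraction recorded.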

For assay [5], the system named is MCF7. The experiment in a line: Growth inhibition of human MCF7 cells at 10 uM after 48 hrs by SRB assay. It counts as functional, cell-based. In a few lines:
(§1)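 MCF-7 or MCF-7/ADR cells seeded at 1 × 10⁴/well, dosed after 24 h with 10 μM compound for 48 h at 37 °C, 5% CO2. Fixed with cold TCA, stained with 0.4% SRB in 1% acetic acid, dye solubilized in 10 mM Tris, absorbance read at 520 nm. Percent inhibition given as mean ± SEM of three experiments.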
Background: Sulforhodamine B stains cellular protein and so reports cell mass.

For assay [6], the system named is NCI/ADR-RES. The experiment in a line: Growth inhibition of human MCF7/ADR cells highly expressing sigma1 receptor at 10 uM after 48 hrs by SRB assay. The class given is functional, cell-based. In a few lines: as §1
The nature of assay [7]: Growth inhibition of human MCF7/ADR cells highly expressing sigma1 receptor after 48 hrs by SRB assay. The class given is functional. Particulars: NCI/ADR-RES. In a few lines:
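Cells seeded at 1 × 10⁴/well; after 24 h, compound (10 nM-10 μM) added in quadruplicate for 48 h at 37 °C, 5% CO2, with a time-zero plate read. TCA fixation, 0.4% SRB stain, absorbance at 520 nm. GI50 is the concentration halving net protein increase, interpolated from % growth versus log concentration; mean of triplicates.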

Assay [8] in a line: Cell cycle arrest in human MCF7/ADR cells highly expressing sigma1 receptor assessed as accumulation at G0/G1 phase at 10 uM after 48 hrs by propidium iodide staining based flow cytometry relative to control. It counts as functional. The note with it: NCI/ADR-RES. The method in brief: (§2)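 MCF-7 or MCF-7/ADR cells (3 × 10⁵/mL) held 48 h at 37 °C, 5% CO2 with 10 μM compound. Fixed in cold 70% ethanol for 15 min on ice, then stained 40 min at 37 °C with PI (50 μg/mL) plus RNase A (0.1 mg/mL) and 0.05% Triton X-100. Flow cytometry over 10000 events; one of three experiments shown.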
For orientation: Flow cytometry measures light scatter and fluorescence of single cells or particles in a stream.

Assay [9] in a line: Cell cycle arrest in human MCF7/ADR cells highly expressing sigma1 receptor assessed as accumulation at G2/M phase at 10 uM after 48 hrs by propidium iodide staining based flow cytometry relative to control. The class given is functional. The note with it: NCI/ADR-RES. The method in brief: as §2
Assay [10] can be described thus: Cell cycle arrest in human MCF7/ADR cells highly expressing sigma1 receptor assessed as accumulation at S phase at 10 uM after 48 hrs by propidium iodide staining based flow cytometry relative to control. It counts as functional. Particulars: NCI/ADR-RES. The method in brief:
as §2

For assay [11], the system named is Mus musculus. The experiment in a line: Analgesic effect in CD1 mouse at 1 mg/kg, sc by radiant heat tail flick test. The class given is functional, organism-based. The arrangement: dose 1 mg/kg. The method in brief: (§3)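 Male CD-1 mice, 25-35 g. Radiant heat tail flick, IR source aimed at the lower third of the tail. Basal latency (2-3 s) is the mean of two trials 30 min apart. Drug 1 mg/kg sc or vehicle (DMSO 1%) given 30 min before morphine 5.0 mg/kg sc or saline. Read at 30, 60, 90 and 120 min after morphine; cutoff 12 s. Reported as %MPE, mean ± SEM, n=8; ANOVA with Student-Newman-Keuls.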

Assay [12] concerns Mus musculus. The experiment in a line: Increase in morphine-induced analgesia in CD1 mouse at 1 mg/kg, sc administered 30 mins before morphine challenge measured after 60 to 120 mins post morphine challenge by radiant heat tail flick test. The arrangement: dose 1 mg/kg. It counts as functional, organism-based. The method in brief: as §3
Assay [13] has as its system MCF7. The experiment in a line: Induction of apoptosis in human MCF7 cells at 10 uM after 48 hrs by Annexin V staining based flow cytometry relative to control. The class given is functional. In a few lines: (§4)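 MCF-7 or MCF-7/ADR cells (3 × 10⁵/mL) exposed to 10 μM compound for 48 h at 37 °C, 5% CO2. Stained with Annexin V-FITC (1:40) for 10 min at room temperature in binding buffer (10 mM Hepes pH 7.4, 140 mM NaCl, 2.5 mM CaCl2), then read by FACS. Reported as % Annexin V+ cells, mean ± SEM of three experiments.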

The test system of assay [14] is MCF7. The experiment in a line: Cell cycle arrest in human MCF7 cells assessed as accumulation at S phase at 10 uM after 48 hrs by propidium iodide staining based flow cytometry relative to control. The class given is functional. The method in brief: as §2
Assay [15] has as its system NCI/ADR-RES. The experiment in a line: Induction of apoptosis in human MCF7/ADR cells highly expressing sigma1 receptor at 10 uM after 48 hrs by Annexin V staining based flow cytometry relative to control. The class given is functional. In a few lines: as §4
Assay [16] has as its system MCF7. The experiment in a line: Cell cycle arrest in human MCF7 cells assessed as accumulation at G2/M phase at 10 uM after 48 hrs by propidium iodide staining based flow cytometry relative to control. It counts as functional. The method in brief: as §2
Assay [17] concerns MCF7. The experiment in a line: Cell cycle arrest in human MCF7 cells assessed as accumulation at G0/G1 phase at 10 uM after 48 hrs by propidium iodide staining based flow cytometry relative to control. The class given is functional. In a few lines: as §2

Sequence of Sigma non-opioid intracellular receptor 1 (Q99720 whole entry): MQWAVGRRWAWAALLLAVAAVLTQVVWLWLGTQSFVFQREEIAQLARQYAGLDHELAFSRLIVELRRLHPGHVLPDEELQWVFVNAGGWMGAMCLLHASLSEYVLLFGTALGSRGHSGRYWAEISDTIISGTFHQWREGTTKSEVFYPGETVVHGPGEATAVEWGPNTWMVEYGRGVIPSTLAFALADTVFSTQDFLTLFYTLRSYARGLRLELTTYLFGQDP

As a reminder, the pKi is the negative decadic logarithm of the Ki, by convention in mol/L. Regarding `c1ccc(CN2CCC3(CCc4ccccc4O3)CC2)cc1`, in assay [1], the Ki selectivity ratio (sigma2/sigma1) turned out to be 36. Also, the pKi in [2] came to 7.66; in [3] (jurkat), 9.21.

One may read the IC50 as the concentration that gives 50% inhibition. Broadly, the Ki is the dissociation constant of the complex between target and ligand, obtained from inhibition or displacement. Take `c1ccc(CN2CCC3(CCc4ccccc4C3)CC2)cc1`: in assay [1], the Ki selectivity ratio (sigma2/sigma1) worked out at 32. In [2], the pKi amounted to 7.85. The IC50 in assay [4] was greater than 10 µM. Further, affinity in assay [3] was put at a Ki of 0.437 nM.

Consider `c1ccc(CN2CCC3(CC2)OCc2ccccc2S3)cc1`, for which the Ki selectivity ratio (sigma2/sigma1) in [1] worked out at 2510. For the same compound, the outcome in the assay on MCF7 [5] was inactive. This compound also gave a pKi in assay [2] of 6.65. For the same compound, the concentration for half-maximal inhibition (IC50) in assay [4] is greater than 10 µM. Besides, the affinity in assay [3], expressed as Ki, was 0.0891 nM. Further, the outcome in the assay on NCI/ADR-RES [6] was Active.

The GI50 is the concentration giving 50% growth inhibition. Low readings indicate more potent growth inhibition, high ones less potent growth inhibition. Turning to `O=C1CC2(CCN(Cc3ccccc3)CC2)Oc2ccccc21`, the Ki selectivity ratio (sigma2/sigma1) in assay [1] worked out at 1440. In addition, the result with MCF7 [5] was inactive. In addition, in assay [2], the pKi was 6.52. Further, in [4], the half-maximal inhibitory concentration (IC50) amounted to 7.2 µM. This compound gave a Ki in [3] of 0.209 nM. This compound had a concentration for 50% growth inhibition (GI50) in [7] of 10 µM. For the same compound, in the assay with NCI/ADR-RES [6], the outcome was Active.

As to `c1ccc(CN2CCC3(CC2)OCc2ccccc2O3)cc1`, the Ki selectivity ratio (sigma2/sigma1) in assay [1] was determined as 2340. Also, in the assay on MCF7 [5], the outcome was inactive. In addition, the negative logarithm of the Ki (pKi) in assay [2] was 6.64. For the same compound, the 50% inhibitory concentration (IC50) in assay [4] was determined as 3.9 µM. In assay [3], this compound gave a Ki of 0.0977 nM. Also, in the assay on NCI/ADR-RES [6], the outcome was Active.

Take `O=C1CC(C2CCN(CCc3ccccc3)CC2)Oc2ccccc21` (racemic): the Ki selectivity ratio (sigma2/sigma1) in [1] stood at 76. For the same compound, the outcome in the assay with MCF7 [5] was inactive. The same compound returned a pKi in [2] of 8.08. In addition, the outcome with NCI/ADR-RES [6] was Active.

Take `O=C1CC(C2CCN(Cc3ccccc3)CC2)Oc2ccccc21` (racemic): the Ki selectivity ratio (sigma2/sigma1) in [1] was 2630. Also, the Activity in assay [8] came to 62.7%; in assay [9] it was 23.3%; in [10], 14%. In addition, the result in the assay with MCF7 [5] was inactive. This compound also showed a negative-log Ki (pKi) in assay [2] of 6.76. Also, the outcome in the assay with NCI/ADR-RES [6] was Active.

On to `c1ccc(CN2CCC(C3CCc4ccccc4S3)CC2)cc1` (racemic), for which the Ki selectivity ratio (sigma2/sigma1) in assay [1] turned out to be 1000. The outcome in the assay on MCF7 [5] was inactive. The pKi in assay [2] was 7.24. In addition, the half-inhibitory concentration (IC50) in assay [4] amounted to 8.4 µM. The same compound showed a Ki in assay [3] of 0.0575 nM. Besides, the outcome with NCI/ADR-RES [6] was Active.

Take `O=C1CC(C2CCN(Cc3ccccc3)CC2)Sc2ccccc21` (racemic): the Activity in [8] came to 61.5%; in assay [9], 24.4%; in assay [10], 13.9%. Further, the result with MCF7 [5] and in the assay with Mus musculus [11] was inactive. Further, in [2], the negative-log Ki (pKi) is 5.81. The result in the assay with Mus musculus [12] and in the assay with NCI/ADR-RES [6] was Active.

In assay [2], `O=C(CCCN1CCC(O)(c2ccc(Cl)cc2)CC1)c1ccc(F)cc1` [HALOPERIDOL] came in with a pKi of 6.95.

For `c1ccc(CN2CCC3(CCc4ccccc4S3)CC2)cc1` [SPIPETHIANE], the Activity with MCF7 [13] is 2.7%; in assay [8], 55.1%; in assay [9], 24.8%; in the assay on MCF7 [14], 10%; in assay [10], 20.1%; in the assay with NCI/ADR-RES [15], 5.4%. The figures for the Activity with MCF7 [16] and with MCF7 [17] were 17% and 73%, respectively. Further, in assay [1], the Ki selectivity ratio (sigma2/sigma1) worked out at 676. Moreover, the result in the assay on MCF7 [5] was inactive. This compound also returned a pKi in [2] of 6.4. The IC50 in assay [4] stood at 6.3 µM. The same compound had a Ki in assay [3] of 0.589 nM. The result in the assay on NCI/ADR-RES [6] was Active.
